Active and inactive are the calls of the source. No cut-off for these calls is given here.
Tests used:
[1] = biological target: T1, C-X-C chemokine receptor type 4 (Homo sapiens, UniProt P61073); test: Antagonist activity at CXCR4 in human HPBALL cells assessed as inhibition of APC-conjugate clone 12G5 antibody signal incubated for 3 hrs by flow cytometric analysis; format: cell-based
Target sequence in this assay (P61073 whole entry): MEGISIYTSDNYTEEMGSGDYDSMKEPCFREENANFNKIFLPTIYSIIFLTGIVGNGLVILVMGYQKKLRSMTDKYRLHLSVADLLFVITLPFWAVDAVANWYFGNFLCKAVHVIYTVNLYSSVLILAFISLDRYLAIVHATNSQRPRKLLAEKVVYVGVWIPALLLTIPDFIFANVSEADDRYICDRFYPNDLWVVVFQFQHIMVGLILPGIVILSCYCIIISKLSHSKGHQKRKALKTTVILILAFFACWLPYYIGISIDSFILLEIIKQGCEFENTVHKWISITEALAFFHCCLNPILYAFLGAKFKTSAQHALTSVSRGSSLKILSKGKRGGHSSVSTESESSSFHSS

[2] = Protein binding in mouse plasma; format: ADME, cell-free; settings: read-out: PPB (converted)
[3] = biological target: Voltage-gated inwardly rectifying potassium channel KCNH2 (Homo sapiens, UniProt Q12809); test: Inhibition of human ERG stably expressed in CHO cells after 4 mins; format: cell-based
Chain of Voltage-gated inwardly rectifying potassium channel KCNH2 (Q12809 whole entry): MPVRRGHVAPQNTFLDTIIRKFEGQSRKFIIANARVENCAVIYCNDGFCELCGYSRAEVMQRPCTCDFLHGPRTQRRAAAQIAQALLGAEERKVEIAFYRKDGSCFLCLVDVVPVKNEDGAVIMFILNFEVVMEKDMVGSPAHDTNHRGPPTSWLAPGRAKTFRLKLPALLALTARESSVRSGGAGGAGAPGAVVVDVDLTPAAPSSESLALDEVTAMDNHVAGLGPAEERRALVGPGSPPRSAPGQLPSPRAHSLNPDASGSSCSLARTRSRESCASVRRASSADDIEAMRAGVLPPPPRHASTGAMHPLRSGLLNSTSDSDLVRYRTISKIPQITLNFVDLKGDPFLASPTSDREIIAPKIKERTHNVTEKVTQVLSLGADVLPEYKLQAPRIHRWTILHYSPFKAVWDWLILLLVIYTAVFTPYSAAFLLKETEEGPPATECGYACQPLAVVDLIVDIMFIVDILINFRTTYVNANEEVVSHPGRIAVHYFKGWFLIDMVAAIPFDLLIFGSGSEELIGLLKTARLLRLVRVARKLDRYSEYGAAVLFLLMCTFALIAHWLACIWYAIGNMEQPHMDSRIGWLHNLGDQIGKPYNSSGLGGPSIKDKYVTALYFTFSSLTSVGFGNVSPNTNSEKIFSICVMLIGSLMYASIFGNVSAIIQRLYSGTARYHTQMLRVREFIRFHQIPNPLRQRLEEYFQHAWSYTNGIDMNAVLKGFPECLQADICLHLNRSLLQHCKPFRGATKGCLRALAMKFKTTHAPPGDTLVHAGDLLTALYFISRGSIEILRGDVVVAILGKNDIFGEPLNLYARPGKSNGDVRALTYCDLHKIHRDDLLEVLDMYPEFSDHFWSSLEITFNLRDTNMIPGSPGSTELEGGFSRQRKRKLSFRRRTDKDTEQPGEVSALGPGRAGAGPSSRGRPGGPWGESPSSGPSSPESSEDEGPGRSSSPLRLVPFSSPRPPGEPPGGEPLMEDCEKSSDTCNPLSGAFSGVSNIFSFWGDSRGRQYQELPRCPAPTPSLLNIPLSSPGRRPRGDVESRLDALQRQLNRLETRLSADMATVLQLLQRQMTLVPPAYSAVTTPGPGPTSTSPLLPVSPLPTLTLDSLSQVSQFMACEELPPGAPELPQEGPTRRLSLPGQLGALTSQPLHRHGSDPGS
How it was run: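 hERG-expressing CHO cells on automated QPatch. Holding potential -80 mV, 500 ms step to +20 mV, tail current measured at -50 mV, pulses every 20 s. External solution 4 mM K⁺, 1 mM Mg²⁺, 2 mM Ca²⁺. Effect quantified 4 min after compound application.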

[4] = biological target: T1, C-X-C chemokine receptor type 4; test: Antagonist activity at CXCR4 in human CD4-positive T cells assessed as inhibition of CXCL12-induced calcium signal incubated for 20 mins by FLIPR assay; format: functional, cell-based, CD4+ve Th
Target sequence in this assay (P61073 whole entry): as the sequence (P61073 whole entry) above

[5] = Half life in rat liver microsomes at 1 uM preincubated for 10 mins followed by NADPH addition and measured up to 60 mins by LC-MS/MS analysis; format: ADME, Microsome; settings: time <=70 min
CYP3A4 = CYP3A4 (Homo sapiens, UniProt P08684); test: Inhibition of CYP3A4 in human liver microsomes using midazolam as substrate at 10 uM preincubated for 10 mins followed by NADPH addition and measured after 10 mins by LC-MS/MS analysis relative to control; format: ADME; settings: probe midazolam, time 20 min
Chain of CYP3A4 (P08684 whole entry): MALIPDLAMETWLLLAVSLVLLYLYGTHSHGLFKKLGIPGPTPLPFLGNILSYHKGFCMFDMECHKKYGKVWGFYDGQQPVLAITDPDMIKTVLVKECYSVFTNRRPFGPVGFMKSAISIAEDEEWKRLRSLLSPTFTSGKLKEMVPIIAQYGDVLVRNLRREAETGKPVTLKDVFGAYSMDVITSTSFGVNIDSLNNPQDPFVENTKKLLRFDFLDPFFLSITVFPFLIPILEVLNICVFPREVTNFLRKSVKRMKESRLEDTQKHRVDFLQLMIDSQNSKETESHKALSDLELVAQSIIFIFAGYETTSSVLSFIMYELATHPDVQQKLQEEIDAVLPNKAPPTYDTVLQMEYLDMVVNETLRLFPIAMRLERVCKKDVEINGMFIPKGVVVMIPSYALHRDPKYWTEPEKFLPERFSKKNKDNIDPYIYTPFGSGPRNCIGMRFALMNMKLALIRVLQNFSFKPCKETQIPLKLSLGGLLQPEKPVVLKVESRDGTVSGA
How it was run: (§1)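 Human liver microsomes 0.2 mg/mL in 100 mM phosphate, pH 7.4, compound 10 µM, probe substrate midazolam 1 µM (CYP3A4) or dextromethorphan 5 µM (CYP2D6). After a 10 min preincubation, reaction started with 1 mM NADPH, 37 °C for 10 min, then stopped with cold acetonitrile. Metabolites quantified by LC-MS/MS. Triplicate incubations.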

[6] = biological target: T2, C-C chemokine receptor type 6 (Homo sapiens) (UniProt P51684); test: Antagonist activity at CCR6 in human CD4-positive cells assessed as inhibition of CCL20-induced calcium signal up to 10000 nM by FLIPR assay; format: functional, cell-based; settings: CD4+ve Th, dose nM <=10000
T2 sequence (whole entry): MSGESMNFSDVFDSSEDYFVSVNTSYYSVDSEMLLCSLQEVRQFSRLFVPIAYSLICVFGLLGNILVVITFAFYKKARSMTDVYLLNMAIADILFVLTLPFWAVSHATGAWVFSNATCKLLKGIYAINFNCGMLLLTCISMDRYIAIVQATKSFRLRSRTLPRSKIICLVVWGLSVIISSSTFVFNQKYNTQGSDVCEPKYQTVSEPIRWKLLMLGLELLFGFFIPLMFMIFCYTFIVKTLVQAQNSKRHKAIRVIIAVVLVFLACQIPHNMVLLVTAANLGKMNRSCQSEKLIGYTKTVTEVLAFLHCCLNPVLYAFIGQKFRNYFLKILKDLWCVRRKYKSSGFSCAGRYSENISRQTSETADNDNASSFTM
How it was run: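 Cryopreserved activated human CD4+ CCR6-enriched T cells at 2.5×10^6/mL in HBSS/20 mM HEPES/0.005% P-104, loaded with Calcium 4 dye. Compound final 10 µM to 0.035 nM in 0.5% DMSO, followed by CCL20 stimulation. Calcium flux read on FLIPR Tetra. % effect taken relative to on-plate controls; IC50 from a four-parameter logistic fit.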

L929 = test: Cytotoxicity against mouse L929 cells assessed as reduction in cell viability up to 1000 nM by CellTiter-Glo assay; format: cell-based
MDA-MB-231 = test: Cytotoxicity against human MDA-MB-231 cells assessed as reduction in cell viability up to 1000 nM by CellTiter-Glo assay; format: functional, cell-based; settings: dose nM <=1000
How it was run: (§2)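 Cell viability measured with CellTiter-Glo ATP luminescence at compound concentrations up to 1000 nM.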

[7] = biological target: T1, C-X-C chemokine receptor type 4; test: Antagonist activity at CXCR4 in human MDA-MB-231 cells assessed as inhibition of CXCL12-mediated chemotaxis at 100 nM after 22 hrs by transwell assay; settings: filed as antagonist
Target sequence in this assay (P61073 whole entry, looked up): as the sequence (P61073 whole entry) above

[8] = Protein binding in human plasma; format: ADME, cell-free; settings: read-out: PPB
MEF = test: Cytotoxicity against MEF cells assessed as reduction in cell viability up to 1000 nM by CellTiter-Glo assay; format: cell-based; settings: mouse; how it was run: as §2
[9] = Protein binding in rat plasma; format: ADME, cell-free; settings: read-out: PPB (converted)
[10] = Efflux ratio in across basolateral to apical side over apical to basolateral side in human Caco2 cells at 10 uM after 90 mins by LC-MS/MS analysis; format: ADME, cell-based; settings: Caco-2
How it was run: (§3)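 Caco-2 cells grown 21–28 days on polycarbonate inserts. TEER and Lucifer Yellow checked before and after the assay. Compound at 10 µM in HBSS with 25 mM HEPES, pH 7.4, tested A-B and B-A, 37 °C for 90 min. Samples quantified by LC-MS/MS against a standard curve.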

CYP2D6 = CYP2D6 (Homo sapiens, UniProt P10635); test: Inhibition of CYP2D6 in human liver microsomes using dextromethorphan as substrate at 10 uM preincubated for 10 mins followed by NADPH addition and measured after 10 mins by LC-MS/MS analysis relative to control; format: ADME; settings: probe dextromethorphan, time 20 min; how it was run: as §1
Chain of CYP2D6 (P10635 whole entry): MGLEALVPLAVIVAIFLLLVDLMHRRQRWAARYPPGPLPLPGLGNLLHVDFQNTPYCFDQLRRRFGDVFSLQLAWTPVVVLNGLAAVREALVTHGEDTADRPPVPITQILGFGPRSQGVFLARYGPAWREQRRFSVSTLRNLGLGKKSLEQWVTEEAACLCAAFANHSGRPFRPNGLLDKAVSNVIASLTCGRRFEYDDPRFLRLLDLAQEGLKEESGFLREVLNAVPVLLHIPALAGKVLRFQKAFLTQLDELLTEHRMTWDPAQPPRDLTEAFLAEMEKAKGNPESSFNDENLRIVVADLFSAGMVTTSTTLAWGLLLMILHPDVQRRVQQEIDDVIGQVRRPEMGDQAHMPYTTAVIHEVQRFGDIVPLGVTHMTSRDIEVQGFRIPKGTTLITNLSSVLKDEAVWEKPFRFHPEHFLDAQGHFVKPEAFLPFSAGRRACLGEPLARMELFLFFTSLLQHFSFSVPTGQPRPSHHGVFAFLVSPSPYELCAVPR

Hepa1-6 = test: Cytotoxicity against […] cells assessed as reduction in cell viability up to 1000 nM by CellTiter-Glo assay; format: functional, cell-based; settings: dose nM <=1000
[11] = Intrinsic clearance in rat liver microsomes at 1 uM preincubated for 10 mins followed by NADPH addition and measured up to 60 mins by LC-MS/MS analysis; format: ADME, Microsome; settings: time <=70 min, read-out: CLH
[12] = biological target: T3, C-X-C chemokine receptor type 1 (Homo sapiens) (UniProt P25024); test: Antagonist activity at CXCR1 (unknown origin) stably expressed in HEK293 cells assessed as reduction in IL-8-induced intracellular calcium change up to 10000 nM incubated for 15 mins followed by IL-8-stimulation and measured after 15 mins by cAMP-d2/Eu-Anti-cAM based fluorescence assay; format: functional, cell-based; settings: dose nM <=10000, time 30.0 min, in the assay text read “intracellular cAMP change” for “intracellular calcium change”
T3 sequence (whole entry): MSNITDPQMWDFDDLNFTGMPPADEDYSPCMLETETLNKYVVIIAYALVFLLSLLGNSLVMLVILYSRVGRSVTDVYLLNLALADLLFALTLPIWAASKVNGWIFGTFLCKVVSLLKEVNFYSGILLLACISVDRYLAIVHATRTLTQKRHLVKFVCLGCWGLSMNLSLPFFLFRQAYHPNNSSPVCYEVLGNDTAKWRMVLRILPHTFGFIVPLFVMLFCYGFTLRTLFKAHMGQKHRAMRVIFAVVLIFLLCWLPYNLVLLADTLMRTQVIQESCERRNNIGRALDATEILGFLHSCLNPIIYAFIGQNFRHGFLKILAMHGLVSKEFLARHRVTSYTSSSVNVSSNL
How it was run: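 HEK293 cells overexpressing CXCR1, trypsin-dissociated, 2000 cells/well. Compound in a 10-point 4-fold series, 15 min at rt, then forskolin 4.4 µM plus IL-8 100 nM (in the added solution) for 15 min at rt. cAMP measured with cAMP-d2/Eu-anti-cAMP HTRF, 60 min at rt, read at 665/615 nm.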

[13] = Apparent permeability across apical to basal side in human Caco2 cells at 10 uM after 90 mins by LC-MS/MS analysis; format: ADME, cell-based; settings: Caco-2; how it was run: as §3

Row | IC50 [1] | Compound | also measured
1 | 151 nM | CC(C)Oc1nc(CN(C)C2CCCc3cccnc32)cc(N2CCN(C)CC2)n1 (racemic) | –
2 | > 10000 nM | CN1CCN(c2cc(CN(C)C3CCCc4cccnc43)nc(N(C)C)n2)CC1 (racemic) | –
3 | 58 nM | CNc1nc(CN(C)C2CCCc3cccnc32)cc(N2CCN(C)CC2)n1 (racemic) | –
4 | 293 nM | CN1CCN(c2cc(CN(C)[C@H]3CCCc4cccnc43)nc(C(F)(F)F)n2)CC1 | –
5 | 256 nM | CC(C)c1nc(CN(C)C2CCCc3cccnc32)cc(N2CCN(C)CC2)n1 (racemic) | –
6 | 1290 nM | CN1CCN(c2cc(CN(C)C3CCCc4cccnc43)nc(-c3cnn(C)c3)n2)CC1 (racemic) | –
7 | 23 nM | CN1CCN(c2cc(CN(C)C3CCCc4cccnc43)nc(C3CC3)n2)CC1 (racemic) | –
8 | 105 nM | CCNc1nc(CN(C)C2CCCc3cccnc32)cc(N2CCN(C)CC2)n1 (racemic) | –
9 | 930 nM | CC(C)Nc1nc(CN(C)C2CCCc3cccnc32)cc(N2CCN(C)CC2)n1 (racemic) | –
10 | 25 nM | COc1nc(CN(C)C2CCCc3cccnc32)cc(N2CCN(C)CC2)n1 (racemic) | –
11 | 23 nM | CN1CCN(c2cc(CN(C)C3CCCc4cccnc43)nc(N)n2)CC1 (racemic) | –
12 | 25 nM | CCc1nc(CN(C)C2CCCc3cccnc32)cc(N2CCN(C)CC2)n1 (racemic) | –
13 | 78 nM | CCOc1nc(CN(C)C2CCCc3cccnc32)cc(N2CCN(C)CC2)n1 (racemic) | –
14 | 2890 nM | CN1CCN(c2cc(CN(C)C3CCCc4cccnc43)nc(-c3ccccc3)n2)CC1 (racemic) | –

Continued, molecule first:

Row | Compound | IC50 [1] | also measured
15 | Cc1nc(CN(C)[C@H]2CCCc3cccnc32)cc(N2CCN(C)[C@@H](C)C2)n1 | 14 nM | –
16 | Cc1nc(CN(CC2CC2)C2CCCc3cccnc32)cc(N2CCN(C)CC2)n1 (racemic) | 51 nM | –
17 | Cc1nc(CN(C)C2CCCc3cccnc32)c(C#N)c(N2CCN(C)CC2)n1 (racemic) | 33 nM | –
18 | Cc1nc(CN(C)[C@H]2CCCc3cccnc32)cc(N2CCC(N3CCOCC3)CC2)n1 | 101 nM | –
19 | Cc1nc(CN(C)[C@H]2CCCc3cccnc32)cc(N2CCN(C)[C@H](C)C2)n1 | 8.3 nM | –
20 | Cc1nc(CN(C)[C@H]2CCCc3cccnc32)cc(N2CCN(C3COC3)CC2)n1 | 130 nM | –
21 | Cc1nc(CN(C)[C@H]2CCCc3cccnc32)cc(N2CCC(N3CCN(C)CC3)CC2)n1 | 96 nM | –
22 | CN1CCN(c2cc(CN(C)C3CCCc4cccnc43)nc(N3CCCC3)n2)CC1 (racemic) | > 10000 nM | –
23 | CN1CCN(c2cc(CN(C)C3CCCc4cccnc43)nc(N(C)CCO)n2)CC1 (racemic) | 792 nM | –
24 | CCN1CCN(c2cc(CN(C)[C@H]3CCCc4cccnc43)nc(C)n2)CC1 | 10 nM | –
25 | Cc1nc(CN(C)[C@H]2CCCc3cccnc32)cc(N2CCN3CCC[C@@H]3C2)n1 | 30 nM | –
26 | Cc1nc(CN(C)[C@H]2CCCc3cccnc32)cc(N2CCN(C)CC2)n1 | 8.8 nM | fraction unbound [2]: 0.11; IC50 [3]: 8000 nM; IC50 [4]: 0.02 nM; half-life at 1 µM [5]: 1.6 min; inhibition at 10 min, 10 µM (CYP3A4): 48%; Activity [6]: inactive; Activity (L929): Non-Toxic; Activity (MDA-MB-231): inactive; Activity [7]: Active; fraction unbound [8]: 0.01; Activity (MEF): Non-Toxic; fraction unbound [9]: 0.18; efflux ratio at 1.5 h, 10 µM [10]: 0.86; inhibition at 10 min, 10 µM (CYP2D6): 57%; Activity (Hepa1-6): inactive; CLint scaled at 1 µM [11]: 1570 mL/min/kg; Activity [12]: inactive; Papp A→B at 1.5 h, 10 µM [13]: 27 ×10⁻⁶ cm/s
27 | CN1CCN(c2cc(CN(C)C3CCCc4cccnc43)nc(N3CCOCC3)n2)CC1 (racemic) | 2440 nM | –
28 | CCN(Cc1cc(N2CCN(C)CC2)nc(C)n1)C1CCCc2cccnc21 (racemic) | 17 nM | –
29 | Cc1nc(CN(C)[C@H]2CCCc3cccnc32)cc(N2CCN3CCC[C@H]3C2)n1 | 18 nM | –
30 | Cc1nc(CN(C)C2CCCc3cccnc32)c(F)c(N2CCN(C)CC2)n1 (racemic) | 12 nM | –
31 | Cc1nc(CN(C)[C@H]2CCCc3cccnc32)cc(N2C[C@@H](C)N(C)[C@@H](C)C2)n1 | 8.3 nM | –
32 | Cc1nc(CN(C)[C@H]2CCCc3cccnc32)cc(N2CCN(C)C[C@H]2C)n1 | 21 nM | –
33 | Cc1nc(CN(C)C2CCCc3cccnc32)cc(N2CCN(C)CC2)n1 (racemic) | 12 nM | –
34 | Cc1nc(CN(C)[C@H]2CCCc3cccnc32)cc(NCCN2CCOCC2)n1 | 66 nM | –
35 | Cc1nc(CN(C)[C@H]2CCCc3cccnc32)cc(N2CCN(C3CC3)CC2)n1 | 70 nM | –
36 | Cc1nc(CN(C)[C@H]2CCCc3cccnc32)cc(NCCCN2CCOCC2)n1 | 36 nM | –
37 | Cc1nc(CN(C)[C@H]2CCCc3cccnc32)cc(N2CCN(C)C[C@@H]2C)n1 | 14 nM | –
38 | Cc1nc(CN(C)[C@H]2CCCc3cccnc32)cc(N(C)CCO)n1 | > 10000 nM | –

— ChEMBL document CHEMBL4706482, “Structural optimization of aminopyrimidine-based CXCR4 antagonists” (Eur J Med Chem, 2020)
